From ChEMBL document CHEMBL5042517, “Discovery, X-ray Crystallography, and Anti-inflammatory Activity of Bromodomain-containing Protein 4 (BRD4) BD1 Inhibitors Targeting a Distinct New Binding Site” (J Med Chem, 2022)
Active and inactive are the calls of the source. The rule behind the calls is not given here.

What was measured:
[1] = AUC (0 to t) in rat at 20 mg/kg, po; format: ADME, organism-based; set-up: dose 20 mg/kg; conditions: in vivo
[2] = Antiinflammatory activity in human SAEC assessed as inhibition of Poly(I:C) induced CIG5 expression pretreated for 24 hrs followed by Poly(I:C) addition for 4 hrs by qRT-PCR analysis; format: functional, cell-based
Summary of the method: (§1)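 Poly(I:C) 10 μg/mL then added for 4 h. CIG5 or IL-6 mRNA measured by qRT-PCR (ΔΔCt, PPIA normalized). IC50 from a four-parameter fit, mean ± SD of three independent runs.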

[3] = Antiinflammatory activity in human SAEC assessed as inhibition of Poly(I:C) induced IL-6 expression pretreated for 24 hrs followed by Poly(I:C) addition for 4 hrs by qRT-PCR analysis; format: functional, cell-based; summary of the method: as §1
[4] = target: T1, Bromodomain-containing protein 2 (Homo sapiens, UniProt P25440); assay: Binding affinity BRD2 BD1 (unknown origin) incubated for 1 hr by TR-FRET assay
Summary of the method: (§2)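 Commercial TR-FRET kit with recombinant BRD2 bromodomain. Inhibitor at 0.01 nM–100 μM, 1 h at room temperature. Excitation 340 nm; 670/620 nm emission ratio read with 100 μs delay. IC50 from a four-parameter fit, mean of three runs.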

[5] = target: T1, Bromodomain-containing protein 2; assay: Binding affinity BRD2 BD2 (unknown origin) incubated for 1 hr by TR-FRET assay; summary of the method: as §2
[6] = target: Bromodomain-containing protein 3 (Homo sapiens, UniProt Q15059); assay: Binding affinity BRD3 BD1 (unknown origin) incubated for 1 hr by TR-FRET assay
[7] = target: Bromodomain testis-specific protein (Homo sapiens, UniProt Q58F21); assay: Binding affinity BRDT BD1 (unknown origin) incubated for 1 hr by TR-FRET assay
[8] = target: T2, Bromodomain-containing protein 4 (Homo sapiens, UniProt O60885); assay: Binding affinity to wild type human BRD4 BD2 (349 to 461 residues) expressed in bacterial competent cells assessed as increase in thermal stability by thermal shift assay
[9] = Cmax in rat at 20 mg/kg, po; format: ADME, organism-based; set-up: route oral, dose 20 mg/kg; conditions: in vivo
[10] = AUC (0 to t) in rat at 10 mg/kg, iv; format: ADME, organism-based; set-up: dose 10 mg/kg; conditions: in vivo
[11] = Volume of distribution at steady state in rat at 20 mg/kg, po; format: ADME, organism-based; conditions: in vivo
[12] = Clearance in rat at 10 mg/kg, iv; format: ADME, organism-based; conditions: in vivo
Mus musculus [13] = assay: Antiinflammatory activity in C57BL/6 mouse model of poly(I:C)-induced acute airway inflammation assessed as inhibition of neutrophilic inflammation around small sized airways at 10 mg/kg, po administered 1 day prior to poly(I:C) stimulation by H and E staining based analysis; format: functional; set-up: scale not given: the % may be the effect or the level left
Mus musculus [14] = assay: Antiinflammatory activity in C57BL/6 mouse model of poly(I:C)-induced acute airway inflammation assessed as decrease in IL-6 level in BALF at 10 mg/kg, po administered 1 day prior to poly(I:C) stimulation; format: functional, organism-based
Mus musculus [15] = assay: Antiinflammatory activity in C57BL/6 mouse model of poly(I:C)-induced acute airway inflammation assessed as decrease in KC level in BALF at 10 mg/kg, po administered 1 day prior to poly(I:C) stimulation; format: functional, organism-based
Mus musculus [16] = assay: Antiinflammatory activity in C57BL/6 mouse model of poly(I:C)-induced acute airway inflammation assessed as decrease in MCP-1 level in BALF at 10 mg/kg, po administered 1 day prior to poly(I:C) stimulation; format: functional, organism-based
Mus musculus [17] = assay: Antiinflammatory activity in C57BL/6 mouse model of poly(I:C)-induced acute airway inflammation assessed as decrease in RANTES level in BALF at 10 mg/kg, po administered 1 day prior to poly(I:C) stimulation; format: functional, organism-based
Mus musculus [18] = assay: Antiinflammatory activity in C57BL/6 mouse model of poly(I:C)-induced acute airway inflammation assessed as decrease in IL-6 gene expression in lung tissue at 10 mg/kg, po administered 1 day prior to poly(I:C) stimulation; format: functional, organism-based
Mus musculus [19] = assay: Antiinflammatory activity in C57BL/6 mouse model of poly(I:C)-induced acute airway inflammation assessed as decrease in KC gene expression in lung tissue at 10 mg/kg, po administered 1 day prior to poly(I:C) stimulation; format: functional, organism-based
Mus musculus [20] = assay: Antiinflammatory activity in C57BL/6 mouse model of poly(I:C)-induced acute airway inflammation assessed as decrease in CIG5 gene expression in lung tissue at 10 mg/kg, po administered 1 day prior to poly(I:C) stimulation; format: functional, organism-based
Mus musculus [21] = assay: Antiinflammatory activity in C57BL/6 mouse model of poly(I:C)-induced acute airway inflammation assessed as decrease in ISG54 gene expression in lung tissue at 10 mg/kg, po administered 1 day prior to poly(I:C) stimulation; format: functional, organism-based
SAEC = assay: Antiinflammatory activity in human SAEC assessed as decrease in H3K122Ac accumulation by immunofluorescence analysis; format: functional, cell-based
Summary of the method: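 Immortalized human small airway epithelial cells stimulated with poly(I:C) at 10 μg/mL. H3K122Ac detected by immunofluorescence and quantified as fold change in total fluorescence intensity.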

Mus musculus [22] = assay: Antiinflammatory activity in C57BL/6 mouse model of poly(I:C)-induced acute airway inflammation assessed as decrease in total cells level in BALF at 10 mg/kg, po administered 1 day prior to poly(I:C) stimulation; format: functional, organism-based
Mus musculus [23] = assay: Antiinflammatory activity in C57BL/6 mouse model of poly(I:C)-induced acute airway inflammation assessed as decrease in neutrophils level in BALF at 10 mg/kg, po administered 1 day prior to poly(I:C) stimulation; format: functional, organism-based
[24] = target: T2, Bromodomain-containing protein 4
[25] = target: T2, Bromodomain-containing protein 4; remark: listed apart in the source
[26] = target: T2, Bromodomain-containing protein 4; remark: listed apart in the source
[27] = target: T2, Bromodomain-containing protein 4; remark: listed apart in the source
[28] = target: T2, Bromodomain-containing protein 4; remark: listed apart in the source
[29] = target: T2, Bromodomain-containing protein 4; remark: listed apart in the source
[30] = target: T2, Bromodomain-containing protein 4; remark: listed apart in the source
[31] = target: T2, Bromodomain-containing protein 4; remark: listed apart in the source
[32] = tested on: Bromodomain-containing protein 4 (Homo sapiens), O60885 [E151A]
[33] = tested on: Bromodomain-containing protein 4 (Homo sapiens), O60885 [E151A]; remark: listed apart in the source

T1 sequence (P25440 whole entry): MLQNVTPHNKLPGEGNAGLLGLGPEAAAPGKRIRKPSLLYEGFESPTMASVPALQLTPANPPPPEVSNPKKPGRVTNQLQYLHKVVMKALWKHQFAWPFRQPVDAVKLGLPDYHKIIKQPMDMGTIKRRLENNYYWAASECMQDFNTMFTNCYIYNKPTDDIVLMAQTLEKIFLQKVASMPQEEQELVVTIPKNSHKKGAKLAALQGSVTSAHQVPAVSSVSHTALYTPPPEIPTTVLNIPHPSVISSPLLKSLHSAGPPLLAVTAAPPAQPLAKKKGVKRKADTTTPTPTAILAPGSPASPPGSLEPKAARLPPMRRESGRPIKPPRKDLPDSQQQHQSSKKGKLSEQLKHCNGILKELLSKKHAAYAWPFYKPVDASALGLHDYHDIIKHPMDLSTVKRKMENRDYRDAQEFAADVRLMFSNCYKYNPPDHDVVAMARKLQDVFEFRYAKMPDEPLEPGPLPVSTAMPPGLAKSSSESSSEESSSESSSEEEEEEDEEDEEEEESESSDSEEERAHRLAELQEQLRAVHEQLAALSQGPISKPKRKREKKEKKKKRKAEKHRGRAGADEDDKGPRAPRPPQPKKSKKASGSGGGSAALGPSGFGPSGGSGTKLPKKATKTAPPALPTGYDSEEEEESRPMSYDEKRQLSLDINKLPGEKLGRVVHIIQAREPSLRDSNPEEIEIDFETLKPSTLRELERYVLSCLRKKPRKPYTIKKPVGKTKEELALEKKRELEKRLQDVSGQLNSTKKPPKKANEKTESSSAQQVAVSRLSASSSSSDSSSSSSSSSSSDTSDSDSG
Chain of Bromodomain-containing protein 3 (Q15059 whole entry): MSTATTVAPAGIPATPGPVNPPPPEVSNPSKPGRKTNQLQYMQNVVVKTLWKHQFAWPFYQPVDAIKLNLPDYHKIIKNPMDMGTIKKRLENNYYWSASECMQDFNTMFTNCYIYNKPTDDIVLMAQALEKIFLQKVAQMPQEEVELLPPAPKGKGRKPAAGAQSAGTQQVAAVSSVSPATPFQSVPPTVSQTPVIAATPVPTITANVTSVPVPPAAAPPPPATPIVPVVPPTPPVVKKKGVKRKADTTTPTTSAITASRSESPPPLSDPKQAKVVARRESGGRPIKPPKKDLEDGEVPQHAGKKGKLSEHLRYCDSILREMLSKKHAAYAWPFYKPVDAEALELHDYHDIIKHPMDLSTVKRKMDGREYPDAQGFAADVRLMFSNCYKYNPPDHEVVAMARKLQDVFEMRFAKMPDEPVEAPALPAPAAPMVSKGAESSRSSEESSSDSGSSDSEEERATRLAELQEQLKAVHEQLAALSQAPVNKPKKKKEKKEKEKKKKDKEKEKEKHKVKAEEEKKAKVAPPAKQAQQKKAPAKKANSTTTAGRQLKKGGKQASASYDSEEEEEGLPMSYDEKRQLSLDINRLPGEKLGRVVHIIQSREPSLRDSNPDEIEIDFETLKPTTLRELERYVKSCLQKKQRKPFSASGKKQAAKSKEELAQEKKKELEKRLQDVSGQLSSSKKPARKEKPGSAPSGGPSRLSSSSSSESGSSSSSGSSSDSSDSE

Compound: O=C(Nc1ccc(C(F)(F)F)cc1)Nc1ccc(S(=O)(=O)N2CCC[C@H]2CN2CCOCC2)cc1
- AUC(0-t) [1]: 602 ng·h/mL
- IC50 [2]: 200 nM
- IC50 [3]: 370 nM
- IC50 [4]: 835 nM
- IC50 [5]: 1310 nM
- IC50 [6]: 2180 nM
- IC50 [7]: 2420 nM
- Activity [8]: inactive
- Cmax [9]: 86.9 ng/mL
- AUC(0-t) [10]: 2170 ng·h/mL
- Vdss [11]: 170 L/kg
- clearance [12]: 75 mL/min/kg
- Activity (Mus musculus [13]): 100%
- Activity (Mus musculus [14]): inactive
- Activity (Mus musculus [15]): inactive
- Activity (Mus musculus [16]): inactive
- Activity (Mus musculus [17]): inactive
- Activity (Mus musculus [18]): inactive
- Activity (Mus musculus [19]): inactive
- Activity (Mus musculus [20]): inactive
- Activity (Mus musculus [21]): Active
- Activity (SAEC): Active
- Activity (Mus musculus [22]): Active
- Activity (Mus musculus [23]): Active
- ΔTm [24]: 6.6 °C
- ΔTm [25]: 5.8 °C
- ΔTm [26]: 0.7 °C
- ΔTm [27]: 13.3 °C
- ΔTm [28]: 0.6 °C
- ΔTm [29]: 1.1 °C
- ΔTm [30]: 0.9 °C
- ΔTm [31]: 0.6 °C
- ΔTm [32]: 0.9 °C
- ΔTm [33]: 0.1 °C
